ChEMBL document CHEMBL2150987, “Synthesis and evaluation of novel 1,3,4-oxadiazole derivatives of marine bromopyrrole alkaloids as antimicrobial agent” (2012)
Converted amounts (≈) assume the structure as drawn.

Assays:
Type in all cases: functional
Escherichia coli = test: Antibacterial activity against Escherichia coli ATCC 25922 after 24 hrs by broth dilution method; details: ATCC 25922, 24 h
Procedure, shortened: (§1)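 Nutrient broth containing logarithmic twofold serial dilutions of compound, inoculated with about 5 × 10⁵ CFU/mL of actively dividing bacteria, incubated 24 h at 37 °C. Growth was read visually and spectrophotometrically. MIC was the lowest concentration (highest dilution) that arrested growth. Ciprofloxacin served as standard.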

Staphylococcus aureus = test: Antibacterial activity against Staphylococcus aureus ATCC 25923 after 24 hrs by broth dilution method; details: ATCC 25923, 24 h; procedure, shortened: as §1
Pseudomonas aeruginosa = test: Antibacterial activity against Pseudomonas aeruginosa ATCC 27853 after 24 hrs by broth dilution method; details: ATCC 27853, 24 h; procedure, shortened: as §1
Klebsiella pneumoniae = test: Antibacterial activity against Klebsiella pneumoniae after 24 hrs by broth dilution method; procedure, shortened: as §1
Candida albicans = test: Antifungal activity against Candida albicans after 48 hrs by […]
[1] = tested on: Mycobacterium tuberculosis; test: Antitubercular activity against Mycobacterium tuberculosis H37Rv after 7 days by resazurin microtiter assay; details: 168 h

Compound	MIC (Escherichia coli) [µg/mL]	MIC (Staphylococcus aureus) [µg/mL]	MIC (Pseudomonas aeruginosa) [µg/mL]	MIC (Klebsiella pneumoniae) [µg/mL]	MIC (Candida albicans) [µg/mL]	MIC [1] [µg/mL]
Oc1ccccc1-c1nnc(-c2cc(Br)c(Br)[nH]2)o1	3.12 (≈ 8.12 µM)	1.56 (≈ 4.05 µM)	12.5 (≈ 32.5 µM)	100 (≈ 260 µM)	6.25 (≈ 16.2 µM)	36.5 (≈ 94.8 µM)
Brc1cc(-c2nnc(/C=C/c3ccccc3)o2)[nH]c1Br	12.5 (≈ 31.6 µM)	3.12 (≈ 7.91 µM)	6.25 (≈ 15.8 µM)	100 (≈ 253 µM)	12.5 (≈ 31.6 µM)	78.5 (≈ 199 µM)
Oc1ccc(-c2nnc(-c3cc(Br)c(Br)[nH]3)o2)cc1	12.5 (≈ 32.5 µM)	12.5 (≈ 32.5 µM)	6.25 (≈ 16.2 µM)	100 (≈ 260 µM)	12.5 (≈ 32.5 µM)	25 (≈ 64.9 µM)
Fc1ccc(Cl)c(-c2nnc(-c3cc(Br)c(Br)[nH]3)o2)c1	1.56 (≈ 3.7 µM)	1.56 (≈ 3.7 µM)	6.25 (≈ 14.8 µM)	100 (≈ 237 µM)	12.5 (≈ 29.7 µM)	6.5 (≈ 15.4 µM)
O=[N+]([O-])c1ccc(-c2nnc(-c3cc(Br)c(Br)[nH]3)o2)cc1	1.56 (≈ 3.77 µM)	1.56 (≈ 3.77 µM)	6.25 (≈ 15.1 µM)	100 (≈ 242 µM)	1.56 (≈ 3.77 µM)	9 (≈ 21.7 µM)
Brc1cc(-c2nnc(-c3cc(Br)c(Br)[nH]3)o2)[nH]c1Br	1.56 (≈ 3.02 µM)	1.56 (≈ 3.02 µM)	6.25 (≈ 12.1 µM)	100 (≈ 194 µM)	1.56 (≈ 3.02 µM)	3.5 (≈ 6.79 µM)
Brc1cc(-c2nnc(-c3ccccc3)o2)[nH]c1Br	12.5 (≈ 33.9 µM)	6.25 (≈ 16.9 µM)	6.25 (≈ 16.9 µM)	100 (≈ 271 µM)	12.5 (≈ 33.9 µM)	98.7 (≈ 267 µM)
COc1cc(/C=C/c2nnc(-c3cc(Br)c(Br)[nH]3)o2)ccc1O	12.5 (≈ 28.3 µM)	1.56 (≈ 3.54 µM)	12.5 (≈ 28.3 µM)	100 (≈ 227 µM)	12.5 (≈ 28.3 µM)	112 (≈ 255 µM)
Brc1cc(-c2nnc(-c3ccncc3)o2)[nH]c1Br	12.5 (≈ 33.8 µM)	1.56 (≈ 4.22 µM)	12.5 (≈ 33.8 µM)	100 (≈ 270 µM)	12.5 (≈ 33.8 µM)	3.5 (≈ 9.46 µM)
Brc1cc(-c2nnc(/C=C/C3=COc4ccccc4C3)o2)[nH]c1Br	3.12 (≈ 6.96 µM)	1.56 (≈ 3.47 µM)	12.5 (≈ 27.8 µM)	100 (≈ 223 µM)	12.5 (≈ 27.8 µM)	2 (≈ 4.45 µM)
Sc1nnc(-c2cc(Br)c(Br)[nH]2)o1	12.5 (≈ 38.5 µM)	12.5 (≈ 38.5 µM)	12.5 (≈ 38.5 µM)	100 (≈ 308 µM)	12.5 (≈ 38.5 µM)	54.5 (≈ 168 µM)
CSc1nnc(-c2cc(Br)c(Br)[nH]2)o1	12.5 (≈ 36.9 µM)	12.5 (≈ 36.9 µM)	25 (≈ 73.7 µM)	100 (≈ 295 µM)	12.5 (≈ 36.9 µM)	89.5 (≈ 264 µM)
CCSc1nnc(-c2cc(Br)c(Br)[nH]2)o1	12.5 (≈ 35.4 µM)	12.5 (≈ 35.4 µM)	25 (≈ 70.8 µM)	100 (≈ 283 µM)	12.5 (≈ 35.4 µM)	118 (≈ 334 µM)
Brc1cc(-c2nnc(Sc3ccccc3)o2)[nH]c1Br	12.5 (≈ 31.2 µM)	12.5 (≈ 31.2 µM)	25 (≈ 62.3 µM)	100 (≈ 249 µM)	6.25 (≈ 15.6 µM)	23.5 (≈ 58.6 µM)
O=C(CSc1nnc(-c2cc(Br)c(Br)[nH]2)o1)c1ccccc1	3.12 (≈ 7.05 µM)	12.5 (≈ 28.2 µM)	12.5 (≈ 28.2 µM)	100 (≈ 226 µM)	1.56 (≈ 3.52 µM)	1.5 (≈ 3.39 µM)
O=C(Cc1ccccc1)c1nnc(-c2cc(Br)c(Br)[nH]2)o1	3.12 (≈ 7.6 µM)	3.12 (≈ 7.6 µM)	12.5 (≈ 30.4 µM)	100 (≈ 243 µM)	12.5 (≈ 30.4 µM)	146 (≈ 355 µM)
Nc1ccc(-c2nnc(-c3cc(Br)c(Br)[nH]3)o2)cc1	1.56 (≈ 4.06 µM)	3.12 (≈ 8.14 µM)	6.25 (≈ 16.3 µM)	100 (≈ 260 µM)	12.5 (≈ 32.5 µM)	16.5 (≈ 43 µM)
Clc1ccc(-c2nnc(-c3cc(Br)c(Br)[nH]3)o2)cc1	1.56 (≈ 3.87 µM)	1.56 (≈ 3.87 µM)	6.25 (≈ 15.5 µM)	100 (≈ 248 µM)	12.5 (≈ 31 µM)	9.5 (≈ 23.5 µM)
COc1ccc(-c2nnc(-c3cc(Br)c(Br)[nH]3)o2)cc1	3.12 (≈ 7.83 µM)	3.12 (≈ 7.83 µM)	6.25 (≈ 15.7 µM)	100 (≈ 251 µM)	12.5 (≈ 31.3 µM)	56.5 (≈ 142 µM)
Clc1ccc(-c2nnc(-c3cc(Br)c(Br)[nH]3)o2)c(Cl)c1	12.5 (≈ 28.5 µM)	6.25 (≈ 14.3 µM)	6.25 (≈ 14.3 µM)	100 (≈ 228 µM)	12.5 (≈ 28.5 µM)	1.6 (≈ 3.65 µM)
C[C@@H]1[C@H](O)[C@@H](C)/C=C/C=C/C=C/C=C/C=C/C=C/C=C/[C@H](O[C@@H]2O[C@H](C)[C@@H](O)[C@H](N)[C@@H]2O)C[C@@H]2O[C@](O)(C[C@@H](O)C[C@@H](O)[C@H](O)CC[C@@H](O)C[C@@H](O)CC(=O)O[C@H]1C)C[C@H](O)[C@H]2C(=O)O [AMPHOTERICIN B]	–	–	–	–	1.56 (≈ 1.69 µM)	–
O=C(O)c1cn(C2CC2)c2cc(N3CCNCC3)c(F)cc2c1=O [CIPROFLOXACIN]	–	1.56 (≈ 4.71 µM)	3.12 (≈ 9.43 µM)	1.56 (≈ 4.71 µM)	–	–
NNC(=O)c1ccncc1 [ISONIAZID]	–	–	–	–	–	0.4 (≈ 2.92 µM)
